# Data: ChEMBL document CHEMBL1154449, “Synthesis, characterization and in vitro antibacterial activity of thiourea and urea derivatives of steroids” (2008)
# Experiments:
# Streptococcus pyogenes [1] = experiment: Antibacterial activity against Streptococcus pyogenes at 1 mg/disk after 18 hrs at 36 degC by disk diffusion method; format: functional
# Procedure, shortened: (§1)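 Disk diffusion. Strains were subcultured in BHI for 18 h at 37 °C, then suspended in saline by McFarland to about […] CFU/mL. The suspension was mixed with sterile antibiotic agar at 40 °C and poured onto plates, and 6.0 mm paper disks were applied. Test compound stock was made in DMSO and diluted to several concentrations applied to disks. Chloramphenicol disks served as positive control and DMSO disks as negative control. Inhibition zone (mm) was read after 18 h at 36 °C.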
# Staphylococcus aureus [2] = experiment: Antibacterial activity against Staphylococcus aureus at 1 mg/disk after 18 hrs at 36 degC by disk diffusion method; format: functional; procedure, shortened: as §1
# Salmonella typhimurium [3] = experiment: Antibacterial activity against Salmonella Typhimurium at 1 mg/disk after 18 hrs at 36 degC by disk diffusion method; format: functional, Salmonella enterica subsp. enterica serovar Typhimurium; procedure, shortened: as §1
# Streptococcus pyogenes [4] = experiment: Antibacterial activity against Streptococcus pyogenes after 18 hrs at 37 degC by microdilution method; format: functional; settings: in the assay text read “macrodilution” for “microdilution”
# Escherichia coli [5] = experiment: Antibacterial activity against Escherichia coli after 18 hrs at 37 degC by microdilution method; format: functional
# Staphylococcus aureus [6] = experiment: Antibacterial activity against Staphylococcus aureus after 18 hrs at 37 degC by microdilution method; format: functional; settings: in the assay text read “macrodilution” for “microdilution”
# Salmonella typhimurium [7] = experiment: Antibacterial activity against Salmonella Typhimurium after 18 hrs at 37 degC by microdilution method; format: functional, Salmonella enterica subsp. enterica serovar Typhimurium; settings: Salmonella enterica, in the assay text read “macrodilution” for “microdilution”
# Escherichia coli [8] = experiment: Antibacterial activity against Escherichia coli at 1 mg/disk after 18 hrs at 36 degC by disk diffusion method; format: functional; procedure, shortened: as §1
# Escherichia coli [9] = experiment: Antibacterial activity against Escherichia coli at 30 ug/disk after 18 hrs at 36 degC by disk diffusion method; format: functional; settings: read-out: IZ; procedure, shortened: as §1
# Streptococcus pyogenes [10] = experiment: Antibacterial activity against Streptococcus pyogenes at 30 ug/disk after 18 hrs at 36 degC by disk diffusion method; format: functional; settings: read-out: IZ; procedure, shortened: as §1
# Staphylococcus aureus [11] = experiment: Antibacterial activity against Staphylococcus aureus at 30 ug/disk after 18 hrs at 36 degC by disk diffusion method; format: functional; settings: read-out: IZ
# Procedure, shortened: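 S. aureus subcultured in BHI medium 18 h at 37 °C, then suspended in saline per McFarland protocol; suspension mixed with sterile antibiotic agar at 40 °C and poured as plates. Paper disks (6.0 mm) loaded with DMSO-dissolved compound at graded concentrations; chloramphenicol disk positive control, DMSO disk negative control. Inhibition zone diameter (mm) read after 18 h at 36 °C.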
# Salmonella typhimurium [12] = experiment: Antibacterial activity against Salmonella Typhimurium at 30 ug/disk after 18 hrs at 36 degC by disk diffusion method; format: functional, Salmonella enterica subsp. enterica serovar Typhimurium; settings: Salmonella enterica, read-out: IZ; procedure, shortened: as §1
Structure (SMILES),inhibition zone (IZ) (Streptococcus pyogenes [1]) [mm],inhibition zone (IZ) (Staphylococcus aureus [2]) [mm],inhibition zone (IZ) (Salmonella typhimurium [3]) [mm],MIC (Streptococcus pyogenes [4]) [µg/mL],MIC (Escherichia coli [5]) [µg/mL],MIC (Staphylococcus aureus [6]) [µg/mL],MIC (Salmonella typhimurium [7]) [µg/mL],inhibition zone (IZ) (Escherichia coli [8]) [mm],zone of inhibition at 30 µg/disc (Escherichia coli [9]) [mm],zone of inhibition at 30 µg/disc (Streptococcus pyogenes [10]) [mm],zone of inhibition at 30 µg/disc (Staphylococcus aureus [11]) [mm],zone of inhibition at 30 µg/disc (Salmonella typhimurium [12]) [mm]
CC[C@H](/C=C/[C@@H](C)[C@H]1CC[C@H]2[C@@H]3C4=C[C@]5(C[C@@H](Cl)CC[C@]5(C)[C@H]3CC[C@]12C)NC(=S)N4)C(C)C,23.2,19.7,18.7,64,32,64,32,20.7,,,,
CC(C)CCC[C@@H](C)[C@H]1CC[C@H]2[C@@H]3CC=C4C[C@@H](O)CC[C@]4(C)[C@H]3CC[C@]12C [CHOLESTEROL],7.8,9.2,8.2,512,512,512,512,9,,,,
CC[C@H](/C=C/[C@@H](C)[C@H]1CC[C@H]2[C@@H]3C4=C[C@]5(C[C@@H](Cl)CC[C@]5(C)[C@H]3CC[C@]12C)NC(=O)N4)C(C)C,15.2,16.8,14.4,128,128,64,128,14.8,,,,
CC[C@H](/C=C/[C@@H](C)[C@H]1CC[C@H]2[C@@H]3C4=C[C@]5(C[C@@H](OC(C)=O)CC[C@]5(C)[C@H]3CC[C@]12C)NC(=S)N4)C(C)C,21.6,22.5,19.4,64,32,32,32,23.4,,,,
CC[C@H](/C=C/[C@@H](C)[C@H]1CC[C@H]2[C@@H]3C4=C[C@]5(C[C@@H](OC(C)=O)CC[C@]5(C)[C@H]3CC[C@]12C)NC(=O)N4)C(C)C,12.4,14.4,15.2,128,64,64,128,16.3,,,,
O=C(N[C@H](CO)[C@H](O)c1ccc([N+](=O)[O-])cc1)C(Cl)Cl [CHLORAMPHENICOL],,,,,,,,,20,22.2,21,25.2
